Data from ChEMBL document CHEMBL1134643 (J Med Chem, 2001).
Activity calls are given as the source filed them. The calls are words filed in the database; no cut-off is given here.

Columns and labels:
Mus musculus [1] = organism: Mus musculus; assay: Maximum receptor binding assay determined by using mouse forebrain membrane and [3H]NC-NH2 at 10 uM; assay type: functional
Mus musculus [2] = organism: Mus musculus; assay: Maximum receptor binding assay determined by using mouse forebrain membrane and [3H]NC-NH2; assay type: functional
How it was run: (§1)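 Forebrains from male Swiss mice are homogenised in 50 mM Tris-HCl, 2 mM EDTA, 100 μM PMSF, pH 7.4. Membranes are preincubated 30 min at 37 °C and stored at -80 °C. Displacement uses 0.5 nM [3H]NC-NH2, 200 μg protein, and graded ligand concentrations up to 10 μM, for 120 min at 25 °C.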

[3] = target: Nociceptin receptor (Mus musculus) (UniProt P35377); assay: Maximum receptor binding in the electrically stimulated mouse vas deferens; assay type: functional, tissue-based
Nociceptin receptor (Mus musculus), sequence (P35377 whole entry): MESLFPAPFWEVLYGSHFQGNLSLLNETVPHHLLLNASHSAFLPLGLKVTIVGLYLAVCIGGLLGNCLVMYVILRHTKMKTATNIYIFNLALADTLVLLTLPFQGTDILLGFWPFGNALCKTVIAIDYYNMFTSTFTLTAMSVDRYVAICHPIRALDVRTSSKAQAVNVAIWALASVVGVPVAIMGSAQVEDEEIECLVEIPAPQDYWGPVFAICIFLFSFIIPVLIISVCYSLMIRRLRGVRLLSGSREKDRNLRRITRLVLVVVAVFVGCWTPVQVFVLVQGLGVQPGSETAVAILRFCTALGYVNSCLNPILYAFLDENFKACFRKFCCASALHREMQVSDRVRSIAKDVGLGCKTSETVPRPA
How it was run: (§2)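 Vas deferens from male Swiss mice (25-30 g) is held in Mg2+-free Krebs at 33 °C, gassed with 95% O2/5% CO2 at pH 7.4. Tissue is stimulated at 0.05 Hz with 1 ms supramaximal pulses under 0.3 g resting tension, and twitches are recorded isotonically.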

Nociceptin receptor [4] = target: Nociceptin receptor (Mus musculus, UniProt P35377); assay: Inhibition of [3H]NC-NH2 binding to mouse forebrain membranes; set-up: species or system Membrane
Nociceptin receptor (Mus musculus, UniProt P35377), sequence (P35377 whole entry): as above

Mus musculus [5] = organism: Mus musculus; assay: Maximum receptor binding using mouse forebrain membranes and [3H]NC-NH2; assay type: functional; settings: Membrane; how it was run: as §1
Mus musculus [6] = organism: Mus musculus; assay: receptor binding constant using mouse forebrain membranes and [3H]NC-NH2 as radioligand; assay type: functional, Membrane; how it was run: as §1
Mus musculus [7] = organism: Mus musculus; assay: Maximum receptor binding assay determined by using mouse forebrain membrane and [3H]NC-NH2; Inactive; assay type: functional; how it was run: as §1
Mus musculus [8] = organism: Mus musculus; assay: Agonist activity of compound in the electrically stimulated mouse vas deferens; Inactive; assay type: functional; how it was run: as §2
Mus musculus [9] = organism: Mus musculus; assay: Antagonist activity of compound in the electrically stimulated mouse vas deferens; Inactive; assay type: functional
How it was run: (§3)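 Peptides without agonist effect in the mouse vas deferens (Mg2+-free Krebs, 33 °C, 0.05 Hz, 1 ms pulses) are tested up to 10 μM. Each is added 15 min before a cumulative concentration-response curve to NC(1-13)-NH2. pKB is calculated with the Gaddum-Schild equation, taking slope as unity, from the concentration-ratio of equieffective agonist concentrations.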

Mus musculus [10] = organism: Mus musculus; assay: Antagonist activity of compound in the electrically stimulated mouse vas deferens; assay type: functional; how it was run: as §3
Nociceptin receptor [11] = target: Nociceptin receptor (Homo sapiens, UniProt P41146); assay: Inhibition of forskolin stimulated cAMP accumulation in CHO cells stably expressing the human OP4 receptor; assay type: functional, cell-based
Nociceptin receptor (Homo sapiens, UniProt P41146), sequence (P41146 whole entry): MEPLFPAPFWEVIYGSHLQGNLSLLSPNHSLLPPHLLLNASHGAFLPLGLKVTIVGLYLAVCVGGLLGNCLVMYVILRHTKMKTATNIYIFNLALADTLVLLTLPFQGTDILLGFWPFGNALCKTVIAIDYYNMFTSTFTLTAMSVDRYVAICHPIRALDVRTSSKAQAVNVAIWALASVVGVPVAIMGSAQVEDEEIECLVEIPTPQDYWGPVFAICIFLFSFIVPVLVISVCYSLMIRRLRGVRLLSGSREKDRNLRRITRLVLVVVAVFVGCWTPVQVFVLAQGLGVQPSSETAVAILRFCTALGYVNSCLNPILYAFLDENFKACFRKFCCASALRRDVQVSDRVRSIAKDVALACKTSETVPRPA

Structure (SMILES)	Emax [3] [%]	Ki (Nociceptin receptor [4]) [nM]	also measured
C[C@H](NC(=O)CNC(=O)[C@@H](NC(=O)CN(Cc1ccccc1)C(=O)CNC(=O)CNC(=O)[C@@H](N)Cc1ccccc1)[C@@H](C)O)C(=O)N[C@@H](CCCN=C(N)N)C(=O)N[C@@H](CCCCN)C(=O)N[C@@H](CO)C(=O)N[C@@H](C)C(=O)N[C@@H](CCCN=C(N)N)C(=O)N[C@@H](CCCCN)C(N)=O			Emax (Mus musculus [1]): -16%
C[C@H](NC(=O)CNC(=O)[C@@H](NC(=O)[C@H](Cc1ccccc1)NC(=O)CNC(=O)CNC(=O)[C@@H](N)Cc1ccccc1)[C@@H](C)O)C(=O)N[C@@H](CCCNC(=N)N)C(=O)N[C@@H](CCCCN)C(=O)N[C@@H](CO)C(=O)N[C@@H](C)C(=O)N[C@@H](CCCNC(=N)N)C(=O)N[C@@H](CCCCN)C(N)=O			Emax (Mus musculus [2]): -82%
C[C@H](NC(=O)CNC(=O)[C@@H](NC(=O)[C@H](Cc1ccc(Cl)cc1)NC(=O)CNC(=O)CNC(=O)[C@@H](N)Cc1ccccc1)[C@@H](C)O)C(=O)N[C@@H](CCCN=C(N)N)C(=O)N[C@@H](CCCCN)C(=O)N[C@@H](CO)C(=O)N[C@@H](C)C(=O)N[C@@H](CCCN=C(N)N)C(=O)N[C@@H](CCCCN)C(N)=O	-82	0.794	
C[C@H](NC(=O)CNC(=O)[C@@H](NC(=O)[C@H](Cc1cccc2ccccc12)NC(=O)CNC(=O)CNC(=O)[C@@H](N)Cc1ccccc1)[C@@H](C)O)C(=O)N[C@@H](CCCN=C(N)N)C(=O)N[C@@H](CCCCN)C(=O)N[C@@H](CO)C(=O)N[C@@H](C)C(=O)N[C@@H](CCCN=C(N)N)C(=O)N[C@@H](CCCCN)C(N)=O			Emax (Mus musculus [5]): -80%
C[C@H](NC(=O)CNC(=O)[C@@H](NC(=O)[C@H](Cc1ccc(C(F)(F)F)cc1)NC(=O)CNC(=O)CNC(=O)[C@@H](N)Cc1ccccc1)[C@@H](C)O)C(=O)N[C@@H](CCCN=C(N)N)C(=O)N[C@@H](CCCCN)C(=O)N[C@@H](CO)C(=O)N[C@@H](C)C(=O)N[C@@H](CCCN=C(N)N)C(=O)N[C@@H](CCCCN)C(N)=O	-75	1	
C[C@H](NC(=O)CNC(=O)[C@@H](NC(=O)[C@H](Cc1ccccc1)N(C)C(=O)CNC(=O)CNC(=O)[C@@H](N)Cc1ccccc1)[C@@H](C)O)C(=O)N[C@@H](CCCN=C(N)N)C(=O)N[C@@H](CCCCN)C(=O)N[C@@H](CO)C(=O)N[C@@H](C)C(=O)N[C@@H](CCCN=C(N)N)C(=O)N[C@@H](CCCCN)C(N)=O			Emax (Mus musculus [2]): -84%
Cc1ccc(C[C@H](NC(=O)CNC(=O)CNC(=O)[C@@H](N)Cc2ccccc2)C(=O)N[C@H](C(=O)NCC(=O)N[C@@H](C)C(=O)N[C@@H](CCCN=C(N)N)C(=O)N[C@@H](CCCCN)C(=O)N[C@@H](CO)C(=O)N[C@@H](C)C(=O)N[C@@H](CCCN=C(N)N)C(=O)N[C@@H](CCCCN)C(N)=O)[C@@H](C)O)cc1	-73		Log Ki (Mus musculus [6]): -7.84
C[C@H](NC(=O)CNC(=O)[C@@H](NC(=O)[C@H](Cc1ccc(I)cc1)NC(=O)CNC(=O)CNC(=O)[C@@H](N)Cc1ccccc1)[C@@H](C)O)C(=O)N[C@@H](CCCN=C(N)N)C(=O)N[C@@H](CCCCN)C(=O)N[C@@H](CO)C(=O)N[C@@H](C)C(=O)N[C@@H](CCCN=C(N)N)C(=O)N[C@@H](CCCCN)C(N)=O	-76	17.4	
C[C@H](NC(=O)CNC(=O)[C@@H](NC(=O)[C@H](Cc1ccc(N)cc1)NC(=O)CNC(=O)CNC(=O)[C@@H](N)Cc1ccccc1)[C@@H](C)O)C(=O)N[C@@H](CCCN=C(N)N)C(=O)N[C@@H](CCCCN)C(=O)N[C@@H](CO)C(=O)N[C@@H](C)C(=O)N[C@@H](CCCN=C(N)N)C(=O)N[C@@H](CCCCN)C(N)=O	-23	1780	
C[C@H](NC(=O)CNC(=O)[C@@H](NC(=O)[C@H](Cc1ccc(Br)cc1)NC(=O)CNC(=O)CNC(=O)[C@@H](N)Cc1ccccc1)[C@@H](C)O)C(=O)N[C@@H](CCCN=C(N)N)C(=O)N[C@@H](CCCCN)C(=O)N[C@@H](CO)C(=O)N[C@@H](C)C(=O)N[C@@H](CCCN=C(N)N)C(=O)N[C@@H](CCCCN)C(N)=O	-85	1.82	
C[C@H](NC(=O)CNC(=O)[C@@H](NC(=O)[C@H](CC1CCCCC1)NC(=O)CNC(=O)CNC(=O)[C@@H](N)Cc1ccccc1)[C@@H](C)O)C(=O)N[C@@H](CCCN=C(N)N)C(=O)N[C@@H](CCCCN)C(=O)N[C@@H](CO)C(=O)N[C@@H](C)C(=O)N[C@@H](CCCN=C(N)N)C(=O)N[C@@H](CCCCN)C(N)=O			Emax (Mus musculus [1]): -34%
C[C@H](NC(=O)CNC(=O)[C@@H](NC(=O)[C@H](Cc1ccc(-c2ccccc2)cc1)NC(=O)CNC(=O)CNC(=O)[C@@H](N)Cc1ccccc1)[C@@H](C)O)C(=O)N[C@@H](CCCN=C(N)N)C(=O)N[C@@H](CCCCN)C(=O)N[C@@H](CO)C(=O)N[C@@H](C)C(=O)N[C@@H](CCCN=C(N)N)C(=O)N[C@@H](CCCCN)C(N)=O			Emax (Mus musculus [7]): inactive; Log EC50 (Mus musculus [8]): inactive; pKb (Mus musculus [9]): inactive
C[C@H](NC(=O)CNC(=O)[C@@H](NC(=O)[C@H](Cc1cccc(F)c1)NC(=O)CNC(=O)CNC(=O)[C@@H](N)Cc1ccccc1)[C@@H](C)O)C(=O)N[C@@H](CCCN=C(N)N)C(=O)N[C@@H](CCCCN)C(=O)N[C@@H](CO)C(=O)N[C@@H](C)C(=O)N[C@@H](CCCN=C(N)N)C(=O)N[C@@H](CCCCN)C(N)=O	-90	0.891	
C[C@H](NC(=O)CNC(=O)[C@@H](NC(=O)[C@H](Cc1ccc2ccccc2c1)NC(=O)CNC(=O)CNC(=O)[C@@H](N)Cc1ccccc1)[C@@H](C)O)C(=O)N[C@@H](CCCN=C(N)N)C(=O)N[C@@H](CCCCN)C(=O)N[C@@H](CO)C(=O)N[C@@H](C)C(=O)N[C@@H](CCCN=C(N)N)C(=O)N[C@@H](CCCCN)C(N)=O			Emax (Mus musculus [2]): -75%
C[C@H](NC(=O)CNC(=O)[C@@H](NC(=O)[C@H](Cc1ccc(O)cc1)NC(=O)CNC(=O)CNC(=O)[C@@H](N)Cc1ccccc1)[C@@H](C)O)C(=O)N[C@@H](CCCN=C(N)N)C(=O)N[C@@H](CCCCN)C(=O)N[C@@H](CO)C(=O)N[C@@H](C)C(=O)N[C@@H](CCCN=C(N)N)C(=O)N[C@@H](CCCCN)C(N)=O		501	pKb (Mus musculus [10]): 5.47; EC50 (Nociceptin receptor [11]): 135 nM
C[C@H](NC(=O)CNC(=O)[C@@H](NC(=O)[C@@H](NC(=O)CNC(=O)CNC(=O)[C@@H](N)Cc1ccccc1)[C@@H](C)c1ccccc1)[C@@H](C)O)C(=O)N[C@@H](CCCN=C(N)N)C(=O)N[C@@H](CCCCN)C(=O)N[C@@H](CO)C(=O)N[C@@H](C)C(=O)N[C@@H](CCCN=C(N)N)C(=O)N[C@@H](CCCCN)C(N)=O			Emax (Mus musculus [2]): -86%
C[C@H](NC(=O)CNC(=O)[C@@H](NC(=O)[C@H](Cc1ccc(F)cc1)NC(=O)CNC(=O)CNC(=O)[C@@H](N)Cc1ccccc1)[C@@H](C)O)C(=O)N[C@@H](CCCN=C(N)N)C(=O)N[C@@H](CCCCN)C(=O)N[C@@H](CO)C(=O)N[C@@H](C)C(=O)N[C@@H](CCCN=C(N)N)C(=O)N[C@@H](CCCCN)C(N)=O	-85	0.398	
C[C@H](NC(=O)CNC(=O)[C@@H](NC(=O)[C@H](Cc1ccc(C#N)cc1)NC(=O)CNC(=O)CNC(=O)[C@@H](N)Cc1ccccc1)[C@@H](C)O)C(=O)N[C@@H](CCCN=C(N)N)C(=O)N[C@@H](CCCCN)C(=O)N[C@@H](CO)C(=O)N[C@@H](C)C(=O)N[C@@H](CCCN=C(N)N)C(=O)N[C@@H](CCCCN)C(N)=O	-84	0.603	
C[C@H](NC(=O)CNC(=O)[C@@H](NC(=O)[C@H](Cc1ccc([N+](=O)[O-])cc1)NC(=O)CNC(=O)CNC(=O)[C@@H](N)Cc1ccccc1)[C@@H](C)O)C(=O)N[C@@H](CCCN=C(N)N)C(=O)N[C@@H](CCCCN)C(=O)N[C@@H](CO)C(=O)N[C@@H](C)C(=O)N[C@@H](CCCN=C(N)N)C(=O)N[C@@H](CCCCN)C(N)=O	-86	0.302	
COc1ccc(C[C@H](NC(=O)CNC(=O)CNC(=O)[C@@H](N)Cc2ccccc2)C(=O)N[C@H](C(=O)NCC(=O)N[C@@H](C)C(=O)N[C@@H](CCCN=C(N)N)C(=O)N[C@@H](CCCCN)C(=O)N[C@@H](CO)C(=O)N[C@@H](C)C(=O)N[C@@H](CCCN=C(N)N)C(=O)N[C@@H](CCCCN)C(N)=O)[C@@H](C)O)cc1	-80	89.1	EC50 (Nociceptin receptor [11]): 63.1 nM
C[C@H](NC(=O)CNC(=O)[C@@H](NC(=O)[C@H](Cc1ccccc1F)NC(=O)CNC(=O)CNC(=O)[C@@H](N)Cc1ccccc1)[C@@H](C)O)C(=O)N[C@@H](CCCN=C(N)N)C(=O)N[C@@H](CCCCN)C(=O)N[C@@H](CO)C(=O)N[C@@H](C)C(=O)N[C@@H](CCCN=C(N)N)C(=O)N[C@@H](CCCCN)C(N)=O	-94	3.63	
CC(C)C[C@H](NC(=O)[C@H](CCCCN)NC(=O)[C@H](CCCN=C(N)N)NC(=O)[C@H](C)NC(=O)[C@H](CO)NC(=O)[C@H](CCCCN)NC(=O)[C@H](CCCN=C(N)N)NC(=O)[C@H](C)NC(=O)CNC(=O)[C@@H](NC(=O)[C@H](Cc1ccccc1)NC(=O)CNC(=O)CNC(=O)[C@@H](N)Cc1ccccc1)[C@@H](C)O)C(=O)N[C@@H](C)C(=O)N[C@@H](CC(N)=O)C(=O)N[C@@H](CCC(N)=O)C(=O)O		1.91	
